Among all 97,000 compounds or so, about 770 (0.79%) were called active.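 How the source made its calls: active means inhibition above the screen-wide mean plus 3 SD (cut at about 35% in these data); inactive means the rest.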 Only a selection was taken, and actives are over-represented in it overall.
Biological target: Protein Rev (Human immunodeficiency virus type 1 group M subtype B (isolate WMJ22)) (UniProt P05866)
Assay: disruptors of Rev peptide-RRE RNA complex – biochemical, FRET, protein-RNA interaction, primary screen (AID 704);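 further: 0% = median DMSO wells and 100% = median Neomycin B control wells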
Settings: Rev peptide-RRE RNA binding, at 8 µM, hits give high values
How it was run: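 Probe or stimulus: fluorescein-Rev peptide as binding partner; assay system: Cy5-tagged RRE RNA duplex with fluorescein-tagged Rev peptide; timing: 5 min compound–RNA preincubation, then 15 min with peptide, 25 °C; medium: HEPES pH 7.5 buffer with KCl, MgCl2, NaCl and EDTA; signal: fluorescein-to-Cy5 FRET, 480 nm excitation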

Sequence of Protein Rev (Human immunodeficiency virus type 1 group M subtype B (isolate WMJ22)) (P05866 whole entry, looked up): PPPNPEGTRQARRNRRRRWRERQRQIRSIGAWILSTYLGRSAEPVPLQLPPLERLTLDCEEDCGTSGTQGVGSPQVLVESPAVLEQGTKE

inhibition, active:
CC(=O)c1cc(NC(=O)c2ccccc2)c(=O)oc1/C=C/N(C)C 119% [fluorescence artefact?]
COc1cc(N2CCCC2)c(OC)cc1/C=C(/C#N)c1cccc(Br)c1 115% [fluorescence artefact?]
Oc1ccc2ccc3cccc[n+]3c2c1 120% [fluorescence artefact?]
CCCCCCc1cc2cc(-c3nnc(-c4ccccc4)o3)c(=O)oc2cc1O 136% [fluorescence artefact?]
CCOc1nnc(C)c2c(C)n(-c3cccc(Cl)c3)nc12 53.5%
COC(=O)C1=C(C)NC2=C(C(=O)c3ccccc32)C1c1ccc(-c2ccc(C(=O)O)cc2)o1 (centres undefined) 41.7%
COc1ccc(C2C=C(c3ccc(Br)cc3)Nc3nc(NS(C)(=O)=O)nn32)cc1 (centres undefined) 83.2% [fluorescence artefact?]

inhibition, inactive:
N#C/C(=C(/O)Cc1cccc2ccccc12)c1nc2ccccc2s1 3.55%
CCCCN(CC)CCCNC(=O)CS(=O)(=O)Cc1nc(-c2cccc(OC)c2)oc1C -1.81%
COc1cccc(C(=O)Nc2ccc(N3CCCC3)cc2)c1 9.26%
CC1CCc2c(c3ccccc3[nH]c2=O)O1 (centres undefined) 4.83%
CCOC(=O)CSc1ncc(-c2cccc(Cl)c2)cn1 8.5%
CC(=O)Nc1cccc(Oc2cc(C#N)c(C#N)cc2N2CCOCC2)c1 5.35%
OC(COCCC12CC3CC(CC(C3)C1)C2)CN1CCCCC1 (centres undefined) -1.79%
Cc1cc2c(c(=O)n1Cc1ccco1)C(c1ccccc1)C(C#N)=C(N)O2 (centres undefined) 7.8%
COC(=O)c1c(-c2cccs2)csc1NC(=O)CSc1ncnc2sc(C)c(C)c12 6.95%
Cc1nn(C)c(Oc2ccccc2)c1[N+](=O)[O-] 4.97%
Cc1cccc(N(CC(=O)Nc2ccc(-c3nc4ccc(C)cc4s3)cc2)S(C)(=O)=O)c1 1.45%
CCOc1ccc2c(c1)C(c1ccc(C)cc1)=NNC(c1ccc(C)cc1)=N2 -0.68%
CC(C)OCCCNc1nc2c(c(=O)n(Cc3ccccc3F)c(=O)n2C)n1C 8.58%
COc1cnc(SCc2ccc(Cl)c(Cl)c2)nc1Cl 10%
Cc1cc(OCCOc2cccc3cccnc23)c(C)cc1Cl 17.3%
CC(C)c1cc(C(N)=O)c(NC(=O)c2cccc(COc3ccc(Br)cc3)c2)s1 15.9%
CCS(=O)(=O)Nc1ccc(C2=NN(S(=O)(=O)c3ccc(F)cc3)C(c3ccco3)C2)cc1 (centres undefined) 3.07%
Cc1c(C#N)c(NC(=O)c2ccccc2)n(Cc2ccccc2)c1C 2.3%
CCOC(=O)c1cnn(Cc2ccccc2Cl)c1N 3.78%
Cc1c(C(=O)OC(C)C)sc(NC(=O)c2cccnc2)c1C#N 27.8%
COc1cc(C(=O)NC(=S)NCc2ccco2)cc(OC)c1OC -0.1%
Cc1[nH]c2ccccc2c1C(=O)COC(=O)C(C)C 2.32%
O=c1c2ccccc2nc2n1C(CSCc1cccc(C(F)(F)F)c1)CS2 (centres undefined) 5.83%
CC(CO)N1CCS(=O)(=O)CC1 (centres undefined) 4.13%
O=C1COc2ccc(NC(=O)N3CCN(c4ccc(F)cc4)CC3)cc2N1 5.12%
CC/S(CC1CC1(Cl)Cl)=N\S(=O)(=O)c1ccc(C)cc1 (centres undefined) -0.12%
C=CCC(NCc1ccco1)c1ccc(OC)cc1 (centres undefined) 2.12%
CC1=CC(C)(C)Nc2ccc(OC(=O)C(Cc3ccccc3)N3C(=O)C4CCCCC4C3=O)cc21 (centres undefined) -0.51%
CCC(c1nnnn1C(C)(C)C)N(Cc1cc2cccc(C)c2n2nnnc12)C1CCCC1 (centres undefined) 7.78%
O=C(O)C1CCN(C(=O)OCc2ccccc2)CC1 2.49%
C=C(Cl)COC(=O)C1C2C=CC(C2)C1C(=O)O (centres undefined) 3.94%
CCOC(=O)c1sc(NC(=O)c2ccncc2)nc1C 4.33%
COc1ccccc1C(c1nnnn1C(C)(C)C)N1CCN(Cc2ccccc2)CC1 (centres undefined) 5.48%
COc1ccc(CNC(=O)C2CCC(CNc3c(N4CCOCC4)c(=O)c3=O)CC2)cc1 (centres undefined) -0.22%
CCOCC(=O)Nc1sc2c(c1C(=O)OCC)CCCC2 10.1%
Cc1nnc(NC(=O)Cn2c(=O)sc3ccccc32)s1 2.18%
CCCCSc1[nH]c(=O)c(C(=O)OCC)cc1C#N 0.71%
CCOC(=O)c1ccccc1NS(=O)(=O)c1ccc(OC)cc1 17.8%
CCC(C)n1c(-c2cc(OC)c(OC)c(OC)c2)nc2nc3ccccc3nc21 (centres undefined) 2.36%
Cc1cccc(C)c1N1CCN(S(=O)(=O)N2CCOCC2)CC1 8.84%
COc1cc(C(=O)OC(C)C(=O)NCC2CCCCC2)cc(NC(=O)c2ccco2)c1OC (centres undefined) -0.95%
O=C(/C=C/c1cc2c(cc1Br)OCO2)NCc1ccc(Cl)cc1 7.84%
O=C(Nc1nccs1)C1CCN(S(=O)(=O)c2ccc(Cl)c(C(F)(F)F)c2)CC1 11.3%
C=CCc1ccc(OCCOc2cccc(/C=N/n3cnnc3)c2)c(OC)c1 -0.22%
O=C(NCc1cccnc1)c1cccnc1Sc1ccc(Cl)cc1 5.95%
CCc1nnc(NC(=O)c2nc3nccc(C)n3n2)s1 12.3%
CCOC(=O)N1CC=C2C(C#N)=C(N)C(C#N)(C#N)[C@H](c3cccs3)[C@H]2C1 29.8%
CS(=O)(=O)n1nc(-c2ccccc2)nc1NCc1ccco1 7.66%
CCOC(=O)CSc1nc2c(sc(=S)n2CCc2ccccc2)c(=O)n1Cc1ccco1 7.11%
Cc1ccc(-c2nnc(C)c(N3CC(C)OC(C)C3)n2)cc1 (centres undefined) 5.11%
Cc1ccc(Cc2cnc(NC(=O)/C(C#N)=C/c3ccc(-c4cccc([N+](=O)[O-])c4)o3)s2)cc1 5.73%
CCOC(=O)c1[nH]c2ccc(C)cc2c1N=C(C)N(C)C 7.68%

— PubChem BioAssay AID704 (The Scripps Research Institute Molecular Screening Center, 2007)
